In the library only some 3.1% were active in any assay of this set; here they are far more common.
hERG rescue – compounds protecting human hERG from proarrhythmic drug block; Q12809; actives 0.51% (n = 310,000); AID 1511; CHO-hERG, FluxOR thallium flux, dofetilide IC70 present; activation (rescue from dofetilide block), less the hit threshold, % at 10 µM;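 active = activation above the mean of controls blocked by dofetilide plus 5 SD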;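 also: thallium influx through hERG after potassium depolarization seen as dye fluorescence rise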
KCNQ1 block – inhibitors of human KCNQ1 potassium channel; CHO-K1 KCNQ1, FluxOR thallium flux fluorescence; hits give high values; B-score at 10 µM; actives 1.3% (n = 310,000); AID 2642;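 active = compounds whose thallium flux B-score, printed positive for inhibition, exceeds three library SD while starting fluorescence stays within three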;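 also: channel opened by potassium depolarization with thallium stimulus after 20 min compound exposure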
KCNQ1 pot – human KCNQ1 channel potentiation or activation; P51787; actives 0.35% (n = 310,000); CHO-K1 KCNQ1, thallium flux FluxOR fluorescence; hits give high values; B-score at 10 µM;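 active = fluorescence ratio B-score, a plate-corrected score, at least three library SD, with initial intensity B-score within 5 SD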
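Assay system: CHO-K1 cells stably expressing KCNQ1; Medium: assay buffer with matched DMSO; Also added: K+/Tl+ depolarizing stimulus; Dosing: single dose; Timing: dye 90 min, compound 20 min, room temperature; Measured by: kinetic FluxOR thallium fluorescence, 10-s 1-Hz baseline, 110-s post-stimulus read; Read-out: peak-minus-minimum fluorescence over initial fluorescence, negative-control normalized, B-scored.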
KCNK3 block – human KCNK3 channel inhibition, primary screen. O14649. CHO-KCNK3 thallium flux, FluxOR fluorescence; hits give low values. B-score at 10 µM. actives 0.84% (n = 340,000);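 active = B-score under library mean minus 4 SD, starting fluorescence ratio at most library mean plus 5 SD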;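 also: more negative B-score means stronger inhibition of thallium flux through KCNK3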
Target sequence (O14649 whole entry, looked up): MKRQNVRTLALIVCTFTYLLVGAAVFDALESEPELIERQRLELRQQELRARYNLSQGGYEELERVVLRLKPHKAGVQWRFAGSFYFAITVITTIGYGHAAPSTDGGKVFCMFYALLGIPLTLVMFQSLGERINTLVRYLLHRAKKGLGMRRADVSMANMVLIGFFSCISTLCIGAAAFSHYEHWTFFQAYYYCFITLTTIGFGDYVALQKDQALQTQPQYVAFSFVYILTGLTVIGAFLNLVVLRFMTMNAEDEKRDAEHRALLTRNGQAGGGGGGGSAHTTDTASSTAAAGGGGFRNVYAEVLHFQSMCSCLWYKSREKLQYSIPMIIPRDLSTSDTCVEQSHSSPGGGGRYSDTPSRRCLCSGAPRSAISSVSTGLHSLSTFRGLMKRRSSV
KCNK9 block – inhibitors of human KCNK9 two-pore domain potassium channel; actives 1.2% (n = 310,000); Q9NPC2; AID 488922; HEK293 KCNK9, FluxOR thallium flux fluorescence; hits give low values; B-score at 10 µM;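 active = ratio B-score over 3 SD below the library mean, with starting fluorescence within 5 SD of its mean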;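 also: negative B-score means less thallium flux so channel inhibition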
Each line names hits and unclear results; the compound was inactive in the other large screens.

O=C(NC(=S)NNC(=O)c1cccs1)c1ccccc1	KCNQ1 block 6
C/C(=N\NC(=O)CSCc1ccccc1Cl)c1cc(O)ccc1O	hERG rescue 4.7
Cc1nc(CCNC(=O)C2CCC(=O)N(Cc3ccc(Cl)cc3)C2)sc1C (stereo not drawn)	none
O=C(Nc1c[nH]c(=O)[nH]c1=O)c1ccc2c(c1)C(=O)N(c1cccc([N+](=O)[O-])c1)C2=O	none
Oc1cccc(Nc2nc(NCC3CCCO3)c3ccccc3n2)c1 (stereo not drawn)	KCNQ1 block 9
O=C(c1cc(NC(=O)C23CC4CC(CC(C4)C2)C3)cc(NC(=O)C23CC4CC(CC(C4)C2)C3)c1)N1CCCCC1	KCNQ1 block 10 (no result: KCNK3 block)
NCCCC[C@@H](C(=O)N1CCNCC1)n1cc([C@@H](N)CC(N)=O)nn1	none (no result: hERG rescue, KCNQ1 block, KCNQ1 pot, KCNK9 block)
CCCOc1ccc(C(=O)CCC(=O)OCC(=O)N2CCN(S(=O)(=O)c3ccc(C)cc3C)CC2)cc1	none (no result: hERG rescue, KCNQ1 block, KCNQ1 pot, KCNK9 block)
O=C(NC(=S)NCCc1ccccc1)c1cccc(Cl)c1	hERG rescue 12.4, KCNQ1 pot 9
CC(C)(C)c1ccc(/C=N/NC(=O)CN2CCS(=O)(=O)CC2)cc1	none
CCCC(=O)Nc1ccc(C(=O)NNC(=S)NC(=O)c2cccs2)cc1	none
CCCc1cc(=O)oc2cc(C)cc(OCC(=O)N3CCC(C(N)=O)CC3)c12	none
O=C(c1cc(C2CC2)nn1-c1ccccc1)N1CCN(S(=O)(=O)c2cccc(F)c2)CC1	none (no result: hERG rescue, KCNQ1 block, KCNQ1 pot, KCNK9 block)
Cc1cc(F)ccc1S(=O)(=O)N1CCC2(CC1)OCCN2S(=O)(=O)c1cccs1	none
COc1ccc(C(=O)n2nc(C)cc2Nc2ccccc2)cc1	KCNK9 block -7.38
Cn1nc(OC(=O)Nc2ccc(F)cc2)cc1C(F)(F)F	none
Cc1cccc(C(=O)OCC(=O)NN2C(=O)NC3(CCC(C)CC3)C2=O)c1O (stereo not drawn)	none
NS(=O)(=O)c1ccc(CCNC(=O)CNC(=O)c2ccc(Br)o2)cc1	none (no result: hERG rescue, KCNQ1 block, KCNQ1 pot, KCNK9 block)
S=c1[nH]nc(-c2cccs2)n1/N=C/c1c(Cl)cccc1Cl	hERG rescue 32, KCNQ1 pot 37
COc1cc(C(=O)Nc2nnc(S(=O)(=O)N3CCCCCC3)s2)cc(OC)c1OC	none
Cc1ccnc(NC(=O)c2ccc3c(c2)C(=O)N(CCC(C)C)C3=O)c1	none
O=C(NC1CCCCC1)c1cc2nc(-c3ccco3)cc(C(F)(F)F)n2n1	none
O=C1NN(c2ccccc2)C(=O)/C1=C/c1ccc(-c2ccc(C(=O)O)cc2)o1	none
CC(NC(=O)COC(=O)/C(=C/c1cccs1)c1cccs1)c1ccccc1 (stereo not drawn)	KCNK9 block -6.8
O=C(CS(=O)(=O)c1ccccc1)Nc1ncc([N+](=O)[O-])s1	none
CCOc1cccc(C(=O)Nc2cccc(C(C)=O)c2)c1	none
S=C(Nc1ccc(Cl)cc1Cl)Nc1ccccc1Oc1ccccc1	none
CC(C)c1ccc2oc(=O)cc(CN3CCCCC3)c2c1	none
COc1ccccc1/C=C/C(=O)c1cc(Br)ccc1OC(=O)c1ccco1	hERG rescue 5.0
COc1ccc(C(=O)CC(Nc2ccc([N+](=O)[O-])cc2)c2ccc(OC)cc2)cc1 (stereo not drawn)	KCNQ1 block 9
Cc1c(C(=O)N(C)CCOc2ccccc2)oc2c(Cl)cccc12	KCNK3 block -9.3 (no result: hERG rescue, KCNQ1 block, KCNQ1 pot, KCNK9 block)
CCOc1cc(N2CCOCC2)c(OCC)cc1NC(=O)c1ccc(NC(C)=O)cc1	hERG rescue 39.9
O=C(c1cc(COc2ccc3ncccc3c2)on1)N1CCCC(O)C1 (stereo not drawn)	none
CCOC(=O)c1ccc2c(c1)n(CC)c(/C=C/N(C)c1ccccc1)[n+]2CC	KCNQ1 block 8
CCOC(=O)[C@@H]1[C@H]2COc3ccccc3[C@@H]2N2C(=O)N(c3ccc(C(F)(F)F)cc3)C(=O)[C@@]12C	none (no result: hERG rescue, KCNQ1 block, KCNQ1 pot, KCNK9 block)
O=c1c(C(c2ccccc2)c2c(O)sc3ccccc3c2=O)c(O)sc2ccccc12	KCNK9 block -8.17
COc1ccc(C(=O)/C(C#N)=N/Nc2ccccc2[N+](=O)[O-])cc1	none
Cc1ccc(C(=O)O/N=C(\N)c2ccc(Br)cc2)cc1C	hERG rescue 6.4
CCOC(=O)c1c(N)c(C#N)cn1-c1ccccc1	none
CCOC(=O)c1c(C)[nH]c(=S)c(C#N)c1-c1ccc(Cl)cc1	KCNQ1 pot 9
COc1ccc(N(Cc2cc3cccc(C)c3[nH]c2=O)S(=O)(=O)c2ccc(Cl)cc2)cc1	KCNK9 block -7.5
Cc1cccc(C(=O)NC(=S)NNC(=O)c2cccs2)c1	KCNQ1 pot 8
COC(=O)c1cc(-c2cccc(OC)c2)on1	hERG rescue 7.2
O=C(CN(C(=O)CNC(=O)c1cccs1)c1ccc(F)cc1)NC1CCCCC1	none
NC(=O)c1cccc(CS(=O)(=O)c2ccc(Cl)cc2)c1	none
CCCCC(=O)N(Cc1ccc(F)cc1)C1CCS(=O)(=O)C1 (stereo not drawn)	none
CN1CCN(c2ncc(CN3C(=O)c4ccccc4C3=O)s2)CC1	hERG rescue 5.9
CC(c1ccccc1)n1c(N2CCNCC2)nc2c1c(=O)[nH]c(=O)n2C (stereo not drawn)	none
CCOC(=O)c1ccc(NC(=O)c2ccco2)cc1	none
O=C(Nc1ccccc1)Nc1ccc(Br)cc1F	none
Cc1cc(C)c(S(=O)(=O)N2CCN(c3ccc([N+](=O)[O-])c(NCc4ccco4)c3)CC2)c(C)c1	hERG rescue 4.7
COC(C(=O)N/N=C/c1ccc(OCC(=O)N2CCOCC2)cc1)c1ccccc1 (stereo not drawn)	none
OCCN(CCO)c1ccc(C(c2ccccc2Cl)c2ccc(N(CCO)CCO)cc2Cl)c(Cl)c1	KCNQ1 pot 11
Cc1ccccc1Cn1ccc(NC(=O)c2cnn3c(C(F)(F)F)cc(-c4ccco4)nc23)n1	KCNK9 block -7.6
N#Cc1c(-c2ccccc2Cl)cc(-c2ccccc2)nc1Br	KCNQ1 block 9
CN1CCN(c2nc(-c3ccccc3)cc(C(F)(F)F)n2)CC1	none
COc1cc(CNC(C)(C)CO)cc(Br)c1OCc1ccc(Cl)cc1Cl	KCNK9 block -6.6
COc1ccc(C(C)=O)cc1CSc1nc2ccccc2c(=O)n1-c1ccccc1	none
N#CC(c1ccccc1)c1ccc2c(C(F)(F)F)cc(C(F)(F)F)nc2n1 (stereo not drawn)	none
O=c1c(/C=C(\O)c2ccc(F)cc2)nc2ccccc2n1-c1ccccc1	KCNQ1 block 6
O=C(CNC(=O)c1ccc(Cl)cc1)OCCCOC(=O)CNC(=O)c1ccc(Cl)cc1	none
CN(C(=S)NC(=O)c1ccc(Cl)cc1)C1CCCCC1	KCNQ1 pot 12
O=C(NCCN1CCOCC1)c1ccc(/C=C2\Sc3ccccc3N(Cc3ccccc3F)C2=O)cc1	KCNQ1 block 11

High-throughput results as filed in PubChem BioAssay.
